According to ChEMBL document CHEMBL3612036, “Design, Synthesis, and Cardioprotective Effects of N-Mercapto-Based Hydrogen Sulfide Donors” (J Med Chem, 2015):
Calls of active or inactive are those of the source. The calls are words filed in the database; no cut-off is given here.

Key:
[1] = […] peak time for H2S release in pH 7.4 PBS buffer containing 10% THF incubated for 2 hrs at room temperature in presence of cysteine by methylene blue based UV-Vis spectrometry; type: physicochemical; conditions: pH 7.4, 2 h
In short: (§1)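 Donor (30 mM THF stock; 0.1 mM final) was added to PBS (pH 7.4, 50 mM)/THF 9:1 containing the stated thiol, at room temperature for 2 h. 1.0 mL aliquots were taken periodically into methylene blue cocktail (zinc acetate, N,N-dimethyl-p-phenylenediamine in HCl, FeCl3 in HCl) and reacted 15 min. Absorbance was read at 670 nm and H2S quantified against a Na2S calibration curve; peak concentration and peak time were recorded.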

[2] = […] peak time for H2S release in pH 7.4 PBS buffer containing 10% THF incubated for 2 hrs at room temperature in presence of 1 mM GSH by methylene blue based UV-Vis spectrometry; type: physicochemical; conditions: pH 7.4, 2 h; in short: as §1
[3] = GSH-induced H2S release assessed as peak H2S level in pH 7.4 PBS buffer containing 10% THF incubated for 2 hrs at room temperature in presence of cysteine by methylene blue based UV-Vis spectrometry; type: physicochemical; conditions: pH 7.4, 2 h; in short: as §1
[4] = GSH-induced H2S release assessed as peak H2S level in pH 7.4 PBS buffer containing 10% THF incubated for 2 hrs at room temperature in presence of 1 mM GSH by methylene blue based UV-Vis spectrometry; type: physicochemical; conditions: pH 7.4, 2 h; in short: as §1
[5] = tested on: H9c2; assay: Cytotoxicity against rat H9c2 cells assessed as reduction in cell viability at <40 uM incubated for 1 hr by CCK8 assay; type: cell-based; conditions: h9c2, 1 h
In short: (§2)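 H9c2 cells (high-glucose DMEM, 10% FBS, 37 °C, 5% CO2) were exposed 1 h to donor over 20–160 μM, either alone or with 480 μM cysteine, then washed twice with PBS. Viability was measured by CCK-8 (1:10 dilution, 3 h at 37 °C, absorbance 450 nm). The mean OD of 4 wells was expressed as % of control, in triplicate.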

[6] = tested on: H9c2; assay: Cytotoxicity against rat H9c2 cells assessed as reduction in cell viability at >80 uM incubated for 1 hr by CCK8 assay; type: cell-based; conditions: h9c2, 1 h; in short: as §2
[7] = tested on: H9c2; assay: Cytotoxicity against rat H9c2 cells assessed as reduction in cell viability at 160 uM in presence of 480 uM cysteine incubated for 1 hr by CCK8 assay; type: cell-based; conditions: h9c2, 1 h; in short: as §2
[8] = tested on: H9c2; assay: Cytoprotective activity against H2O2-induced cell damage in rat H9c2 cells at 160 uM pre-incubated for 1 hr before H2O2 challenge for 5 hrs in presence of 480 uM cysteine by LDH release assay; type: functional, cell-based
In short: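 H9c2 cells at about 70% confluence were preconditioned 1 h with donor plus cysteine (480 μM), then treated with H2O2 (400 μM) for 5 h. Extracellular LDH was measured in supernatant; intracellular LDH in lysate made with 2% Triton X-100 in DMEM. Kit reaction ran 10 min at room temperature, read at 490/600 nm. % release = extracellular/(extracellular+intracellular). Run 4 times.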

[9] = tested on: H9c2; assay: Cytoprotective activity against H2O2-induced cell damage in rat H9c2 cells assessed as reduction in mitochondrial membrane potential loss at 160 uM pre-incubated for 1 hr before H2O2 challenge for 5 hrs in presence of 480 uM cysteine by Rh123 dye based fluorescent microscopy; type: functional
In short: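 H9c2 cells were grown in high-glucose DMEM with 10% FBS at 37 °C, 5% CO2. They were pretreated 1 h with donor plus cysteine (480 μM), then given H2O2 (400 μM) for 5 h. Rh123 (10 mg/L) was added for 15 min at 37 °C. Fluorescence microscopy gave mean Rh123 intensity from four random fields.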

[10] = tested on: Mus musculus; assay: Cardioprotective activity in C57BL6/J mouse model of myocardial ischemia/reperfusion assessed as reduction in infarct size per area-at-risk dosed through direct intracardiac injection at time of reperfusion by TTC staining method; type: functional, organism-based; conditions: Myocardium
In short: (§3)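 Male C57BL/6J mice, 10–12 weeks old, anesthetised with pentobarbital (50 mg/kg) plus ketamine (60 mg/kg). Left coronary artery occluded with PE-10 tubing for 45 min. Single intracardiac injection at reperfusion; vehicle 0.5% v/v THF in sterile saline. Reperfusion lasted 24 h, then area-at-risk and infarct measured by Evans blue/TTC staining. n = 6–17 per group.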

[11] = tested on: Mus musculus; assay: Cardioprotective activity in C57BL6/J mouse model of myocardial ischemia/reperfusion assessed as reduction in infarct size per area-at-risk at 100 ug/kg dosed through direct intracardiac injection at time of reperfusion by TTC staining method; type: functional; conditions: Myocardium; in short: as §3
[12] = tested on: Mus musculus; assay: Cardioprotective activity in C57BL6/J mouse model of myocardial ischemia/reperfusion assessed as reduction in infarct size per area-at-risk at 50 ug/kg dosed through direct intracardiac injection at time of reperfusion by TTC staining method; type: functional; conditions: Myocardium; in short: as §3
[13] = tested on: Mus musculus; assay: Cardioprotective activity in C57BL6/J mouse model of myocardial ischemia/reperfusion assessed as reduction in circulating cardiac troponin-1 level at 50 ug/kg dosed through direct intracardiac injection at time of reperfusion; type: functional, organism-based; conditions: Heart
In short: (§4)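 Male C57BL/6J mice, 10–12 weeks old, were anesthetized with pentobarbital (50 mg/kg) plus ketamine (60 mg/kg). The left coronary artery was occluded for 45 min. At reperfusion, donor was injected intracardiac: dissolved in THF, diluted in sterile saline to 0.05 or 0.1 mg/mL, final 0.5% v/v THF. Vehicle was 0.5% THF in saline. Tail-vein blood was drawn at 4 h reperfusion for troponin I.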

[14] = tested on: Mus musculus; assay: Cardioprotective activity in C57BL6/J mouse model of myocardial ischemia/reperfusion assessed as reduction in circulating cardiac troponin-1 level at 100 ug/kg dosed through direct intracardiac injection at time of reperfusion; type: functional, organism-based; conditions: Heart; in short: as §4
[15] = tested on: Mus musculus; assay: Effect on area-at-risk per left ventricle in C57BL6/J mouse model of myocardial ischemia/reperfusion at 50 and 100 ug/kg dosed through direct intracardiac injection at time of reperfusion by TTC staining method; type: organism-based, Heart left ventricle; conditions: in vivo, 0.1 mg/kg; in short: as §3

Question: For `O=C(NSC(=O)c1ccc(F)cc1)c1ccccc1`, which Time [1] is on record?
Answer: Its Time is 50 min.

Question: And the Time [2]?
Answer: Its Time is 55 min.

Question: What about the Activity [3] of the same molecule?
Answer: Its Activity is 39.5 µM.

Question: What about the Activity [4] of the same molecule?
Answer: The Activity was 40.6 µM.

Question: And the Activity [5]?
Answer: The Activity was “Non-toxic”.

Question: What about the Activity [6] of the same molecule?
Answer: The Activity was “Toxic”.

Question: What about the Activity [7] of the same molecule?
Answer: The Activity was “Non-toxic”.

Question: And the Activity [8]?
Answer: Its Activity is “Active”.

Question: What about the Activity [9] of the same molecule?
Answer: Its Activity is “Active”.

Question: And the inhibition [10]?
Answer: Its inhibition is “Dose-dependent effect”.

Question: And the inhibition in vivo at 0.1 mg/kg [11]?
Answer: Its inhibition in vivo at 0.1 mg/kg is 50%.

Question: What about the inhibition in vivo at 0.05 mg/kg [12] of the same molecule?
Answer: Its inhibition in vivo at 0.05 mg/kg is 50%.

Question: What about the inhibition [13] of the same molecule?
Answer: The inhibition was “Active”.

Question: And the inhibition [14]?
Answer: Its inhibition is “Active”.

Question: And the Activity [15]?
Answer: The Activity was “Non-toxic”.
